Measured values published in ChEMBL document CHEMBL1135913, “Structure-based design, synthesis, and biological evaluation of irreversible human rhinovirus 3C protease inhibitors. 6. Structure-activity studies of orally bioavailable, 2-pyridone-containing peptidomimetics” (J Med Chem, 2002).

Legend:
[1] = target: T1, Human rhinovirus A protease (Human rhinovirus sp.) (UniProt Q4U254); assay: (§1) cytotoxicity against HRV Protease 3CP (serotype 14)
T1 sequence (whole entry): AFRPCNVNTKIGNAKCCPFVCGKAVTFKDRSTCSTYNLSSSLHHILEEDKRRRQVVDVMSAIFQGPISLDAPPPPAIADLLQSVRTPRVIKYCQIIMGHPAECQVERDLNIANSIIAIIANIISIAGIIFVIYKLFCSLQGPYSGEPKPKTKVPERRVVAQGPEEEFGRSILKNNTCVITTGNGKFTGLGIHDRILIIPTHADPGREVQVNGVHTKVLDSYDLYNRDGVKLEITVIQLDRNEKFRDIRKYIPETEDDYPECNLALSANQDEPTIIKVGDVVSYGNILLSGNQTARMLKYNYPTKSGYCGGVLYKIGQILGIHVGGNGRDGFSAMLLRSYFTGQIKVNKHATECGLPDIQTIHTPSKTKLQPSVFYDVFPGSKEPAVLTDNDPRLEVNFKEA

[2] = target: T2, Human rhinovirus A protease (Human rhinovirus sp., UniProt Q4U254); assay: Inhibition of HRV Protease 3CP (serotype 14).; set-up: species or system Rhinovirus B
T2 sequence (Q4U254 whole entry): T1 sequence (whole entry)

[3] = target: T1, Human rhinovirus A protease (Human rhinovirus sp.); assay: Inhibitory activity against Human Rhinovirus Protease 3C (serotype 14); conditions: Rhinovirus B
[4] = target: T1, Human rhinovirus A protease (Human rhinovirus sp.); assay: cytotoxicity against HRV Protease 3CP (serotype 10),; format: functional
[5] = target: T1, Human rhinovirus A protease (Human rhinovirus sp.); assay: cytotoxicity against HRV Protease 3CP (serotype 1A),; format: functional
[6] = target: T1, Human rhinovirus A protease (Human rhinovirus sp.); assay: cytotoxicity against HRV Protease 3CP (serotype 14),; format: functional
[7] = target: T1, Human rhinovirus A protease (Human rhinovirus sp.); assay: cytotoxicity against Human Rhinovirus Protease 3C (serotype 10); format: functional
[8] = target: T1, Human rhinovirus A protease (Human rhinovirus sp.); assay: cytotoxicity against Human Rhinovirus Protease 3C (serotype 14); format: functional
[9] = target: T1, Human rhinovirus A protease (Human rhinovirus sp.); assay: cytotoxicity against Human Rhinovirus Protease 3C (serotype 1A); format: functional
[10] = Cmax value after 15 mg/kg iv dose in Dogs; format: ADME, organism-based, Canis lupus familiaris; set-up: dose 15 mg/kg, route intravenous; conditions: dog, in vivo
Summary of the method: (§2)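 Dogs (n = 3) received the compound iv or orally in 80:20 propylene glycol:water at 15.0 mg/mL. Blood was sampled periodically for up to 24 h. Plasma levels were measured by LC-MS (detection limit 5 ng/mL). Parameters came from noncompartmental analysis of each animal's concentration–time data.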

Homo sapiens [11] = species on record: Homo sapiens; assay: Half life upon exposure to human plasma
[12] = target: T1, Human rhinovirus A protease (Human rhinovirus sp.); assay: cytotoxicity against HRV Protease 3CP (serotype 10); format: functional
[13] = target: T1, Human rhinovirus A protease (Human rhinovirus sp.); assay: cytotoxicity against HRV Protease 3CP (serotype 1A); format: functional
[14] = Oral bioavailability after 30 mg/kg po dose in Dogs; format: ADME, organism-based, Canis lupus familiaris; conditions: dog, in vivo; summary of the method: as §2
[15] = target: T1, Human rhinovirus A protease (Human rhinovirus sp.); assay: cytotoxicity against HRV Protease 3CP (serotype 13); format: functional
[16] = target: T1, Human rhinovirus A protease (Human rhinovirus sp.); assay: cytotoxicity against HRV Protease 3CP (serotype 3); format: functional
[17] = Plasma clearance after 15 mg/kg iv dose in Dogs; format: ADME, organism-based, Canis lupus familiaris; set-up: dose 15 mg/kg, route intravenous; conditions: dog; summary of the method: as §2
[18] = Tmax value after 30 mg/kg po dose in Dogs; format: ADME, organism-based, Canis lupus familiaris; set-up: dose 30 mg/kg, route oral; conditions: dog, in vivo; summary of the method: as §2
[19] = Half life period after 30 mg/kg po dose in Dogs; format: ADME, organism-based, Canis lupus familiaris; set-up: dose 30 mg/kg, route oral; conditions: dog, in vivo; summary of the method: as §2
[20] = target: T1, Human rhinovirus A protease (Human rhinovirus sp.); assay: cytotoxicity against HRV Protease 3CP (serotype 23); format: functional
[21] = Plasma clearance after 30 mg/kg po dose in Dogs; format: ADME, organism-based, Canis lupus familiaris; set-up: dose 30 mg/kg, route oral; conditions: dog; summary of the method: as §2
[22] = target: T1, Human rhinovirus A protease (Human rhinovirus sp.); assay: cytotoxicity against HRV Protease 3CP (serotype 2); format: functional
[23] = target: T1, Human rhinovirus A protease (Human rhinovirus sp.); assay: cytotoxicity against HRV Protease 3CP (serotype Hanks); format: functional
Canis familiaris = assay: Volume distribution after 30 mg/kg po dose in Dogs; format: ADME, organism-based, Canis lupus familiaris; set-up: dose 30 mg/kg, route oral; conditions: dog, in vivo; summary of the method: as §2
[24] = target: T1, Human rhinovirus A protease (Human rhinovirus sp.); assay: cytotoxicity against HRV Protease 3CP (serotype 78); format: functional
[25] = target: T1, Human rhinovirus A protease (Human rhinovirus sp.); assay: cytotoxicity against HRV Protease 3CP (serotype 19); format: functional
[26] = target: T1, Human rhinovirus A protease (Human rhinovirus sp.); assay: cytotoxicity against HRV Protease 3CP (serotype 9); format: functional
[27] = AUC value after 30 mg/kg po dose in Dogs; format: ADME, organism-based, Canis lupus familiaris; set-up: dose 30 mg/kg, route oral; conditions: dog, plasma; summary of the method: as §2
[28] = Cmax value after 30 mg/kg po dose in Dogs; format: ADME, organism-based, Canis lupus familiaris; set-up: dose 30 mg/kg, route oral; conditions: dog, in vivo; summary of the method: as §2
[29] = target: T1, Human rhinovirus A protease (Human rhinovirus sp.); assay: cytotoxicity against HRV Protease 3CP (serotype 11); format: functional
[30] = target: T1, Human rhinovirus A protease (Human rhinovirus sp.); assay: cytotoxicity against HRV Protease 3CP (serotype 25); format: functional
[31] = Tmax value after 15 mg/kg iv dose in Dogs; format: ADME, organism-based, Canis lupus familiaris; set-up: dose 15 mg/kg, route intravenous; conditions: dog, in vivo; summary of the method: as §2
[32] = AUC value after 15 mg/kg iv dose in Dogs; format: ADME, organism-based, Canis lupus familiaris; set-up: dose 15 mg/kg, route intravenous; conditions: dog, plasma; summary of the method: as §2
Homo sapiens [33] = species on record: Homo sapiens; assay: Loss of compound (%metabolized) after 30 min exposure to human liver microsomes; conditions: read-out: Metabolism
[34] = target: T1, Human rhinovirus A protease (Human rhinovirus sp.); assay: cytotoxicity against HRV Protease 3CP (serotype 39); format: functional
[35] = Volume distribution after 15 mg/kg iv dose in Dogs; format: ADME, organism-based, Canis lupus familiaris; set-up: dose 15 mg/kg, route intravenous; conditions: dog, in vivo, read-out: V; summary of the method: as §2
[36] = target: T1, Human rhinovirus A protease (Human rhinovirus sp.); assay: cytotoxicity against HRV Protease 3CP (serotype 16); format: functional
[37] = Half life period after 15 mg/kg iv dose in Dogs; format: ADME, organism-based, Canis lupus familiaris; set-up: dose 15 mg/kg, route intravenous; conditions: dog, in vivo; summary of the method: as §2
[38] = target: T1, Human rhinovirus A protease (Human rhinovirus sp.); assay: as §1; format: functional
[39] = Loss of compound (%metabolized) after 30 min exposure to human liver microsomes; format: ADME, Microsome; conditions: read-out: Metabolism
Summary of the method: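 Pooled human liver microsomes (1 mg/mL, 6–8 livers) with 2 mM NADPH in 100 mM potassium phosphate pH 7.4 were preincubated 1 min at 37 °C. Compound was added at 25 μM and incubated 30 min, then quenched with acetonitrile. Loss was measured against time-zero controls by reversed-phase HPLC with UV at 215 nm.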

CCOC(=O)/C=C/[C@H](CCC(N)=O)NC(=O)[C@H](Cc1ccccc1)n1cccc(NC(=O)C(C)(C)C)c1=O
CC50 [1]: > 10 µM
EC50 [2]: 0.518 µM
K obs / 1 [3]: 5040 M⁻¹ s⁻¹

CCOC(=O)/C=C/[C@H](C[C@H]1CCNC1=O)NC(=O)[C@H](Cc1ccccc1)n1cccc(NC(=O)OCc2ccccc2)c1=O
CC50 [1]: > 10 µM
EC50 [2]: 0.469 µM
K obs / 1 [3]: 6340 M⁻¹ s⁻¹

CCOC(=O)/C=C/[C@H](CCC(N)=O)NC(=O)[C@H](Cc1ccc(F)c(F)c1)n1cccc(NC(=O)OCc2ccccc2)c1=O
CC50 [4]: > 10 µM
EC50 [2]: 0.003 µM
CC50 [5]: > 10 µM
CC50 [6]: > 10 µM
K obs / 1 [3]: 193000 M⁻¹ s⁻¹

CCOC(=O)c1ccc(OCCC2CCN(c3ccc(C)nn3)CC2)cc1 [PIRODAVIR]
CC50 [1]: > 10 µM
EC50 [2]: 0.044 µM

CCOC(=O)/C=C/[C@H](CCC(N)=O)NC(=O)[C@H](Cc1ccccc1)n1cccc(NC(=O)OCc2ccccc2)c1=O
CC50 [7]: > 10 µM
CC50 [8]: 50 µM
CC50 [9]: > 10 µM

CCOC(=O)/C=C/[C@H](CCC(N)=O)NC(=O)[C@H](CC1CCCCC1)n1cccc(NC(=O)OCc2ccccc2)c1=O
CC50 [1]: > 10 µM
EC50 [2]: 0.178 µM
K obs / 1 [3]: 6500 M⁻¹ s⁻¹

Cc1cc(C(=O)Nc2cccn([C@@H](Cc3ccc(F)c(F)c3)C(=O)N[C@H](/C=C/C(=O)OC(C)C)C[C@@H]3CCNC3=O)c2=O)no1
Cmax [10]: 10600 ng/mL
half-life (Homo sapiens [11]): 9.7 h
CC50 [12]: > 10 µM
CC50 [13]: > 10 µM
bioavailability [14]: 48%
CC50 [15]: > 10 µM
CC50 [16]: > 10 µM
clearance [17]: 14.7 mL/min/kg
Tmax [18]: 1.17 h
half-life [19]: 3.4 h
CC50 [20]: > 10 µM
CL/F [21]: 33 mL/min/kg
CC50 [22]: > 10 µM
CC50 [23]: > 10 µM
V (Canis familiaris): 9.6 L/kg
CC50 [24]: > 10 µM
CC50 [25]: > 10 µM
CC50 [26]: > 10 µM
AUC [27]: 16300 ng·h/mL
Cmax [28]: 3500 ng/mL
CC50 [29]: > 10 µM
CC50 [30]: > 10 µM
Tmax [31]: 4 min
AUC [32]: 17100 ng·h/mL
metabolised at 0.5 h (Homo sapiens [33]): 55%
CC50 [34]: > 10 µM
Vd [35]: 4.2 L/kg
CC50 [36]: > 10 µM
half-life [37]: 3.23 h
CC50 [38]: > 10 µM

CCOC(=O)/C=C/[C@H](CCC(N)=O)NC(=O)[C@H](Cc1ccc(F)cc1)n1cccc(NC(=O)OCc2ccccc2)c1=O
CC50 [4]: > 10 µM
EC50 [2]: 0.014 µM
CC50 [5]: > 10 µM
CC50 [6]: > 320 µM
K obs / 1 [3]: 81400 M⁻¹ s⁻¹

Cc1cc(CCCOc2c(C)cc(-c3noc(C(F)(F)F)n3)cc2C)on1 [PLECONARIL]
CC50 [1]: > 10 µM
EC50 [2]: 0.058 µM

CCOC(=O)/C=C/[C@H](CCC(N)=O)NC(=O)[C@H](Cc1ccccc1)n1ccc(C)c(NC(=O)OCc2ccccc2)c1=O
K obs / 1 [3]: 25800 M⁻¹ s⁻¹

CCOC(=O)/C=C/[C@H](C[C@@H]1CCNC1=O)NC(=O)[C@H](Cc1ccc(F)cc1)n1cccc(NC(=O)c2cc(C)on2)c1=O
metabolised at 0.5 h [39]: 95%
CC50 [12]: > 10 µM
CC50 [13]: > 10 µM
EC50 [2]: 0.002 µM
K obs / 1 [3]: 1.25e+06 M⁻¹ s⁻¹
CC50 [38]: > 10 µM
